Assay results published in ChEMBL document CHEMBL1122607, “Heterocyclic analogues of chlorcyclizine with potent hypolipidemic activity” (J Med Chem, 1984).

Tests used:
[1] = test system: Rattus norvegicus; test: Hypolipidemic activity was measured as reduction in rat serum cholesterol after oral administration in male Wistar rats at 3 mg / (kg day); assay type: functional
How it was run: (§1)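 Cholesterol-fed rats given the test compound orally by gavage on the last 3 days, with controls receiving vehicle (0.5% tragacanth mucilage). After overnight starvation, rats were killed under CO2 3 h after the last dose and bled by cardiac puncture. Serum cholesterol and triglyceride were measured by autoanalyzer and expressed as percentage reduction from control levels, with Student's t test.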

[2] = test system: Rattus norvegicus; test: Hypolipidemic activity was measured as reduction in rat serum cholesterol after oral administration in male Wistar rats at 10 mg / (kg day); assay type: functional; how it was run: as §1
[3] = test system: Rattus norvegicus; test: Hypolipidemic activity was measured as reduction in rat serum triglyceride after oral administration in male Wistar rats at 100 mg / (kg day); assay type: functional; how it was run: as §1
[4] = test system: Rattus norvegicus; test: Hypolipidemic activity was measured as reduction in rat serum triglyceride after oral administration in male Wistar rats at 1; assay type: functional; how it was run: as §1
[5] = test system: Rattus norvegicus; test: Hypolipidemic activity was measured as reduction in rat serum triglyceride after oral administration in male Wistar rats at 3 mg / (kg day); assay type: functional; how it was run: as §1
[6] = test system: Rattus norvegicus; test: Hypolipidemic activity was measured as reduction in rat serum cholesterol after oral administration in male Wistar rats at 100 mg/(kg day); assay type: functional; how it was run: as §1
[7] = test system: Rattus norvegicus; test: Hypolipidemic activity was measured as reduction in rat serum cholesterol after oral administration in male Wistar rats at 30 mg / (kg day); assay type: functional; how it was run: as §1
[8] = test system: Rattus norvegicus; test: Hypolipidemic activity was measured as reduction in rat serum cholesterol after oral administration in male Wistar rats at 1 mg / (kg day); assay type: functional; how it was run: as §1
[9] = test system: Rattus norvegicus; test: Minimum effective dose (MED) is the dose (mg/kg)that cause significant reduction in serum cholesterol of 30% compared to concurrent controls.; assay type: functional; set-up: unit: mg/kg
How it was run: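 MED was calculated from the log dose/response curve as the dose giving a statistically significant 30% fall in serum cholesterol versus concurrent controls. Measured in the 3-day oral cholesterol-fed rat screen, or in a 2-week test: groups of eight young male Wistar rats on cholesterol/cholic acid-supplemented or normal diet, dosed orally by gavage daily for 14 days, vehicle 0.5% tragacanth mucilage.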

[10] = test system: Rattus norvegicus; test: Hypolipidemic activity was measured as reduction in rat serum triglyceride after oral administration in male Wistar rats at 10 mg / (kg day); assay type: functional; how it was run: as §1
[11] = (§2) The therapeutic safety margin (TSM) is the ratio of the minimum lethal dose (mg/kg)to the MED; assay type: ADME, organism-based; conditions: in vivo
How it was run: (§3)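 Young male Wistar rats, eight per group, on cholesterol/cholic acid-supplemented or normal diet; graded oral gavage doses daily for 14 days; vehicle controls (0.5% tragacanth mucilage). Mortalities recorded to give the minimum lethal daily dose. After overnight fasting, serum cholesterol assayed by autoanalyzer. MED is the dose giving a significant (t test) 30% cholesterol fall, from the log dose/response curve. TSM = minimum lethal dose/MED.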

[12] = test system: Rattus norvegicus; test: Hypolipidemic activity was measured as reduction in rat serum triglyceride after oral administration in male Wistar rats at 30 mg / (kg day); assay type: functional; how it was run: as §1
[13] = test system: Rattus norvegicus; test: Hypolipidemic activity was measured as reduction in rat serum cholesterol after oral administration in male Wistar rats at 200 mg/(kg day); assay type: functional; how it was run: as §1
[14] = test system: Rattus norvegicus; test: Hypolipidemic activity was measured as reduction in rat serum cholesterol after oral administration in male Wistar rats at 100 mg / (kg day); assay type: functional; how it was run: as §1
[15] = test system: Rattus norvegicus; test: Hypolipidemic activity was measured as reduction in rat serum triglyceride after oral administration in male Wistar rats at 200 mg / (kg day); assay type: functional; how it was run: as §1
[16] = test system: Rattus norvegicus; test: Hypolipidemic activity was measured as reduction in rat serum triglyceride after oral administration in male Wistar rats at 50 mg / (kg day); assay type: functional; how it was run: as §1
[17] = test system: Rattus norvegicus; test: Hypolipidemic activity was measured as reduction in rat serum cholesterol after oral administration in male Wistar rats at 5 mg / (kg day); assay type: functional; how it was run: as §1
[18] = test system: Rattus norvegicus; test: Hypolipidemic activity was measured as reduction in rat serum triglyceride after oral administration in male Wistar rats at 2.5 mg / (kg day); assay type: functional; how it was run: as §1
[19] = test system: Rattus norvegicus; test: Hypolipidemic activity was measured as reduction in rat serum cholesterol after oral administration in male Wistar rats at 2.5 mg / (kg day); assay type: functional; how it was run: as §1
[20] = test system: Rattus norvegicus; test: Hypolipidemic activity was measured as reduction in rat serum cholesterol after oral administration in male Wistar rats at 50 mg / (kg day); assay type: functional; how it was run: as §1
[21] = test system: Rattus norvegicus; test: Hypolipidemic activity was measured as reduction in rat serum triglyceride after oral administration in male Wistar rats at 5 mg / (kg day); assay type: functional; how it was run: as §1
[22] = test system: Rattus norvegicus; test: Hypolipidemic activity was measured as reduction in rat serum triglyceride after oral administration in male Wistar rats at 1 mg / (kg day); assay type: functional; how it was run: as §1
[23] = test system: Rattus norvegicus; test: Hypolipidemic activity was measured as reduction in rat serum cholesterol after oral administration in male Wistar rats at 3 mg / (kg day);; assay type: functional; how it was run: as §1
[24] = test system: Rattus norvegicus; test: Hypolipidemic activity was measured as reduction in rat serum triglyceride after oral administration in male Wistar rats at 3 mg / (kg day);; assay type: functional; how it was run: as §1
[25] = test system: Rattus norvegicus; test: xHypolipidemic activity was measured as reduction in rat serum cholesterol after oral administration in male Wistar rats at 10 mg / (kg day); assay type: functional; how it was run: as §1
[26] = as §2; assay type: functional; how it was run: as §3

Structure (SMILES): Cc1noc(C)c1C(c1ccc(C(C)C)cc1)N1CCN(CCO)CC1 (stereo not given)
- Reduction [1]: 50%
- Reduction [2]: 76%
- Reduction [3]: 84%
- Reduction [4]: 7%
- Reduction [5]: 29%
- Reduction [6]: 84%
- Reduction [7]: 77%
- Reduction [8]: 5%
- MED [9]: 2
- Reduction [10]: 56%
- therapeutic safety margin (minimum lethal dose / MED) [11]: 100
- Reduction [12]: 16%

Structure (SMILES): Cc1cc(C(c2ccc(Cl)cc2)N2CCN(C)CC2)sn1 (stereo not given)
- Reduction [3]: 2%
- Reduction [13]: 67%
- Reduction [14]: 15%
- Reduction [15]: 19%

Structure (SMILES): CC(C)c1ccc(C(c2ccns2)N2CCN(C)CC2)cc1 (stereo not given)
- Reduction [16]: 67%
- Reduction [2]: 57%
- Reduction [3]: 81%
- Reduction [17]: 39%
- Reduction [6]: 86%
- Reduction [18]: 15%
- MED [9]: 6
- Reduction [19]: 26%
- Reduction [20]: 82%
- Reduction [21]: 29%
- Reduction [10]: 63%
- therapeutic safety margin (minimum lethal dose / MED) [11]: 14

Structure (SMILES): Cc1noc(C)c1C(c1ccc(C(C)C)cc1)N1CCNCC1 (stereo not given)
- Reduction [2]: 76%
- Reduction [3]: 96%
- Reduction [22]: 22%
- Reduction [6]: 86%
- Reduction [23]: 72%
- Reduction [24]: 45%
- Reduction [7]: 85%
- Reduction [8]: 19%
- MED [9]: 1
- Reduction [10]: 82%
- therapeutic safety margin (minimum lethal dose / MED) [11]: 50
- Reduction [12]: 94%

Structure (SMILES): CCC(C)c1ccc(C(c2cc(C)ns2)N2CCN(C)CC2)cc1 (stereo not given)
- Reduction [25]: 19%
- Reduction [3]: 87%
- Reduction [6]: 72%
- Reduction [7]: 67%
- MED [9]: 14
- Reduction [10]: 15%
- therapeutic safety margin (minimum lethal dose / MED) [11]: 20
- Reduction [12]: 55%

Structure (SMILES): CN1CCN(C(c2ccccc2)c2ccccc2)CC1 [CYCLIZINE]
- MED [9]: 30
- Ratio [26]: 10
